Measurements: ChEMBL document CHEMBL1142281, “New 1,2,3,4-tetrahydroisoquinoline derivatives as modulators of proteolytic cleavage of amyloid precursor proteins” (Bioorg Med Chem, 2008)
The source made the active and inactive calls. The rule behind the calls is not given here.

Key:
[1] = Lipophilicity, log P of the compound; format: physicochemical; conditions: octanol/water
[2] = Inhibition of monoamino oxidase B from F344/N rat brain cortex
[3] = target: Mitogen-activated protein kinase; ERK1/ERK2 (Homo sapiens) (UniProt P27361+P28482); experiment: Activation of ERK1/2 in T20 cells at 10 uM relative to nontreated cells; format: cell-based
Mitogen-activated protein kinase; ERK1/ERK2 (Homo sapiens), sequence (P27361 whole entry, looked up): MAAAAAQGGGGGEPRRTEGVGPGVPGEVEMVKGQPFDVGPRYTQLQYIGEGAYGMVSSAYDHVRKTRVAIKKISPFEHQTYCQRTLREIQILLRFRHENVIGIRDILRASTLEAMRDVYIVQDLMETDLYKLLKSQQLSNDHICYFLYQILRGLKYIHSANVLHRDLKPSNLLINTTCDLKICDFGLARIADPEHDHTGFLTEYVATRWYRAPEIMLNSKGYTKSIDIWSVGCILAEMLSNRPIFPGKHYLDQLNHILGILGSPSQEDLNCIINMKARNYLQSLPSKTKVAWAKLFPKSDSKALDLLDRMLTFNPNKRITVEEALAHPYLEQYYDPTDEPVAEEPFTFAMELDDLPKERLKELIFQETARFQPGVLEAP
Mitogen-activated protein kinase; ERK1/ERK2 (Homo sapiens), sequence (P28482 whole entry, looked up): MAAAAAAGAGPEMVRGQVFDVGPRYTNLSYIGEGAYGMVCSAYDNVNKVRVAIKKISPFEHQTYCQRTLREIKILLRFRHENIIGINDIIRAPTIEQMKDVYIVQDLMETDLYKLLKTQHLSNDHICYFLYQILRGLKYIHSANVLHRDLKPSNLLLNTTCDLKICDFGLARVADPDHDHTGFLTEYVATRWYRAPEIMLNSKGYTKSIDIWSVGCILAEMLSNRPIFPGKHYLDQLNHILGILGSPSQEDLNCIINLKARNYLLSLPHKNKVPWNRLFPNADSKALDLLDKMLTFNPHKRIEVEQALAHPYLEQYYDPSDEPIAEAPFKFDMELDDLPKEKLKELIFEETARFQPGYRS
Procedure, shortened: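 T20 cells plated at 5 × 10⁵/well, grown 18 h at 37 °C, then 18 h with tetracycline 1 µg/ml. Medium switched to DMEM with 0.5% FBS and compounds added at 10 µM. Lysis in Tris-HCl pH 8.0 buffer with Triton X-100 and inhibitors; 50 lg protein run on 12% SDS-PAGE and immunoblotted for phospho-ERK1/2 and total ERK1/2. Read-out p-ERK/ERK % of untreated; three experiments.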

[4] = Increase in sAPP alpha secretion in gamma-30 cells; format: functional, cell-based
Procedure, shortened: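 Conditioned media from c-30 cells (full-length APP with human PS1, Aph-1a2, Pen-2), normalised to lysate protein content. Immunoprecipitated with rabbit polyclonal anti-Ab1–17, separated by SDS–PAGE and Western blotted with mouse monoclonal 6E10 to detect sAPPa.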

T20 = experiment: Inhibition of gamma secretase in T20 cells assessed as amyloid precursor protein cleavage at 10 uM after 24 hrs by luciferase reporter gene assay; format: cell-based; parameters: scale not given: the % may be the effect or the level left
Procedure, shortened: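 T20 cells (stable C99-luciferase reporter line, kept in hygromycin/blasticidin/zeocin medium) plated 2 × 10⁴/well and held 24 h at 37 °C. Compounds added at 10 µM final with tetracycline 1 µg/ml for 24 h at 37 °C. Luminescence read with Steady-Glo reagent as fold luciferase activation versus DMSO; triplicates.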

| SMILES | logP [1] | IC50 [2] [µM] | Activity [3] [%] | Activity [4] | Activity (T20) [%] |
| --- | --- | --- | --- | --- | --- |
| O=C(Oc1ccc2c(c1)CN(CC1CC1)CC2)N1CCCC1 | 2.67 | 14.9 |  |  |  |
| CCN(C)C(=O)Oc1ccc2c(c1)CN(CC1CC1)CC2 | 2.69 | 12.8 | 131 | Active | 35 |
| C#CCN1CCc2ccc(OC(=O)N3CCCCC3)cc2C1 | 2.63 | 15.7 |  |  |  |
| C#CCN[C@@H]1CCc2ccccc21 [RASAGILINE] | 2.29 | 2.1 | 131 |  |  |
| C#CCN1CCc2ccc(OC(=O)N3CCCC3)cc2C1 | 2.23 | 13.9 |  |  |  |
| C#CCN1CCc2ccc(OC(=O)N(C)CC)cc2C1 | 2.25 | 21.5 |  |  |  |
| C#CCN1CCc2ccc(OC(=O)N3CCOCC3)cc2C1 | 1.57 | 18.7 |  |  |  |
| O=C(Oc1ccc2c(c1)CN(CC1CC1)CC2)N1CCCCC1 | 3.09 | 11.6 | 155 | Active | 35 |
| O=C(Oc1ccc2c(c1)CN(CC1CC1)CC2)N1CCOCC1 | 2.29 | 18.5 | 138 | Active | 35 |
